According to ChEMBL document CHEMBL2203116, “Synthesis and evaluation of novel carbon-11 labeled oxopurine analogues for positron emission tomography imaging of translocator protein (18 kDa) in peripheral organs” (J Med Chem, 2011):

Tests used:
Heart [1] = experiment: Drug uptake in Sprague-Dawley rat heart at 0.15 nmol, iv pretreated with unlabeled (R)-PK11195 by PET scanning; assay type: ADME, organism-based; conditions: in vivo
Summary of the method: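 Isoflurane-anesthetized Sprague-Dawley rats underwent 30-min PET after iv [11C]radioligand, with unlabeled blocker given iv 1 min before tracer. Blockers were (R)-PK11195 at 3.0 mg/kg or AC-5216 at 1.0 mg/kg in 300 μL saline with 10% ethanol and 5% polysorbate 80. Regional uptake was decay-corrected SUV (n = 4).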

Kidney [2] = experiment: Drug uptake in Sprague-Dawley rat kidney at 0.15 nmol, iv pretreated with unlabeled (R)-PK11195 by PET scanning; assay type: ADME, organism-based; conditions: in vivo
Summary of the method: (§1)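 Male Sprague-Dawley rats (6–8 weeks old), isoflurane-anesthetized, prone. ROIs on lung, heart, kidney, liver, small intestine and cardiac blood pool. Uptake decay-corrected to injection time and expressed as SUV (body-weight normalized). n = 4, mean ± SD.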

Lung [3] = experiment: Drug uptake in Sprague-Dawley rat lung at 0.15 nmol, iv pretreated with unlabeled AC-5216 by PET scanning; assay type: ADME, organism-based; conditions: in vivo; summary of the method: as §1
Kidney [4] = experiment: Drug uptake in Sprague-Dawley rat kidney at 0.15 nmol, iv pretreated with unlabeled AC-5216 by PET scanning; assay type: ADME, organism-based; conditions: in vivo; summary of the method: as §1
Liver [5] = experiment: Drug uptake in Sprague-Dawley rat liver at 0.15 nmol, iv pretreated with unlabeled (R)-PK11195 measured after 27.5 mins by PET scanning relative to control; assay type: ADME, organism-based; conditions: in vivo
Summary of the method: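 Male Sprague-Dawley rats, 6-8 weeks old, under isoflurane, prone. An unlabeled TSPO blocking ligand (3.0 mg/kg) was injected 1 min before the iv radioligand (16-18 MBq/200 μL). A liver ROI was decay-corrected and expressed as SUV normalized to injected activity and body weight. The 27.5-min value was compared with unblocked controls; n = 4.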

[6] = Metabolic stability in Sprague-Dawley rat lung assessed as unchanged compound at 0.32 nmol, iv after 30 mins by analytical radio- HPLC; assay type: ADME, organism-based; conditions: read-out: Stability
[7] = Metabolic stability in Sprague-Dawley rat kidney assessed as unchanged compound at 0.32 nmol, iv after 30 mins by analytical radio- HPLC; assay type: ADME, organism-based; conditions: read-out: Stability
Summary of the method: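 Rats (n = 3) given radioligand iv (37 MBq/100 μL, 0.32 nmol) and killed at 30 min. Heart and kidney homogenized in ice-cold MeCN/H2O 4/6, centrifuged 15000 rpm for 1 min at 4 °C. Supernatant run on analytical radio-HPLC (C18, MeCN/H2O 4/6). Percent parent = parent peak area over total peak areas, decay-corrected. Mean ± SD.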

[8] = Metabolic stability in Sprague-Dawley rat liver assessed as unchanged compound at 0.32 nmol, iv after 30 mins by analytical radio- HPLC; assay type: ADME, organism-based; conditions: read-out: Stability
Blood [9] = experiment: Biodistribution in LPS-treated Sprague-Dawley rat blood at 0.19 nmol, iv by gamma counting; assay type: ADME, organism-based; conditions: in vivo
Summary of the method: (§2)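 Male Sprague-Dawley rats were given intratracheal LPS (E. coli O127:B8, 5.0 mg/kg in 50 μL saline) or 50 μL saline vehicle 24 h before tracer. [11C]Radioligand (16 MBq/200 μL, 0.19 nmol) in saline was injected via the tail vein. Rats were killed at 30 min (n = 4 per group). Tissues were weighed and gamma-counted, expressed as decay-corrected %ID/g.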

Lung [10] = experiment: Biodistribution in LPS-treated Sprague-Dawley rat lung at 0.19 nmol, iv by gamma counting; assay type: ADME, organism-based; conditions: in vivo; summary of the method: as §2
Heart [11] = experiment: Biodistribution in LPS-treated Sprague-Dawley rat heart at 0.19 nmol, iv by gamma counting; assay type: ADME, organism-based; conditions: in vivo; summary of the method: as §2
Kidney [12] = experiment: Biodistribution in LPS-treated Sprague-Dawley rat kidney at 0.19 nmol, iv by gamma counting; assay type: ADME, organism-based; conditions: in vivo; summary of the method: as §2
Spleen [13] = experiment: Biodistribution in LPS-treated Sprague-Dawley rat spleen at 0.19 nmol, iv by gamma counting; assay type: ADME, organism-based; conditions: in vivo; summary of the method: as §2
Pancreas = experiment: Biodistribution in LPS-treated Sprague-Dawley rat pancreas at 0.19 nmol, iv by gamma counting; assay type: ADME, organism-based; conditions: in vivo; summary of the method: as §2
Adrenal [14] = experiment: Biodistribution in LPS-treated Sprague-Dawley rat adrenal at 0.19 nmol, iv by gamma counting; assay type: ADME, organism-based, Adrenal tissue; conditions: in vivo; summary of the method: as §2
Rattus norvegicus = experiment: Biodistribution in LPS-treated Sprague-Dawley rat small intestine at 0.19 nmol, iv by gamma counting; assay type: ADME, organism-based; conditions: in vivo; summary of the method: as §2
Muscle tissue [15] = experiment: Biodistribution in LPS-treated Sprague-Dawley rat muscle at 0.19 nmol, iv by gamma counting; assay type: ADME, organism-based; conditions: in vivo; summary of the method: as §2
Blood [16] = experiment: Biodistribution in Sprague-Dawley rat blood at 0.19 nmol, iv by gamma counting; assay type: ADME, organism-based; conditions: in vivo; summary of the method: as §2
Brain = experiment: Biodistribution in Sprague-Dawley rat brain at 0.19 nmol, iv by gamma counting; assay type: ADME, organism-based; conditions: in vivo; summary of the method: as §2
Lung [17] = experiment: Biodistribution in Sprague-Dawley rat lung at 0.19 nmol, iv by gamma counting; assay type: ADME, organism-based; conditions: in vivo; summary of the method: as §2
Liver [18] = experiment: Biodistribution in Sprague-Dawley rat liver at 0.19 nmol, iv by gamma counting; assay type: ADME, organism-based; conditions: in vivo; summary of the method: as §2
Kidney [19] = experiment: Biodistribution in Sprague-Dawley rat kidney at 0.19 nmol, iv by gamma counting; assay type: ADME, organism-based; conditions: in vivo; summary of the method: as §2
Spleen [20] = experiment: Biodistribution in Sprague-Dawley rat spleen at 0.19 nmol, iv by gamma counting; assay type: ADME, organism-based; conditions: in vivo; summary of the method: as §2
Adrenal [21] = experiment: Biodistribution in Sprague-Dawley rat adrenal at 0.19 nmol, iv by gamma counting; assay type: ADME, organism-based, Adrenal tissue; conditions: in vivo; summary of the method: as §2
Muscle tissue [22] = experiment: Biodistribution in Sprague-Dawley rat muscle at 0.19 nmol, iv by gamma counting; assay type: ADME, organism-based; conditions: in vivo; summary of the method: as §2
Blood [23] = experiment: Drug uptake in Sprague-Dawley rat cardiac blood pool at 0.15 nmol, iv after 27.5 mins by PET scanning; assay type: ADME, organism-based; conditions: in vivo
Summary of the method: (§3)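 Isoflurane-anesthetized male Sprague-Dawley rats lay prone and received an iv bolus of [11C]radioligand in 200 μL. 3D list-mode emission scans ran 30 min from injection. Regions of interest were drawn on the organs and cardiac blood pool. Uptake was decay-corrected to injection time and expressed as SUV (normalized to injected radioactivity and body weight). Values are mean of n = 4.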

Liver [24] = experiment: Drug uptake in Sprague-Dawley rat liver at 0.15 nmol, iv after 27.5 mins by PET scanning; assay type: ADME, organism-based; conditions: in vivo; summary of the method: as §1
Lung [25] = experiment: Drug uptake in Sprague-Dawley rat lung at 0.15 nmol, iv after 30 mins by PET scanning; assay type: ADME, organism-based; conditions: in vivo, 0.5 h; summary of the method: as §1
Heart [26] = experiment: Drug uptake in Sprague-Dawley rat heart at 0.15 nmol, iv up to 30 mins by PET scanning; assay type: ADME, organism-based; conditions: in vivo, 0.5 h; summary of the method: as §3
Kidney [27] = experiment: Drug uptake in Sprague-Dawley rat kidney at 0.15 nmol, iv up to 30 mins by PET scanning; assay type: ADME, organism-based; conditions: in vivo, 0.5 h; summary of the method: as §1
Liver [28] = experiment: Drug uptake in Sprague-Dawley rat liver at 0.15 nmol, iv up to 30 mins by PET scanning; assay type: ADME, organism-based; conditions: in vivo, 0.5 h; summary of the method: as §1
Intestine = experiment: Drug uptake in Sprague-Dawley rat small intestine at 0.15 nmol, iv up to 30 mins by PET scanning; assay type: ADME, organism-based; conditions: in vivo, 0.5 h; summary of the method: as §1
Lung [29] = experiment: Drug uptake in Sprague-Dawley rat lung at 0.15 nmol, iv after 2 mins by PET scanning; assay type: ADME, organism-based; conditions: in vivo; summary of the method: as §1
Heart [30] = experiment: Drug uptake in Sprague-Dawley rat heart at 0.15 nmol, iv after 2 mins by PET scanning; assay type: ADME, organism-based; conditions: in vivo; summary of the method: as §3
Kidney [31] = experiment: Drug uptake in Sprague-Dawley rat kidney at 0.15 nmol, iv after 2 mins by PET scanning; assay type: ADME, organism-based; conditions: in vivo; summary of the method: as §1
Blood [32] = experiment: Drug uptake in Sprague-Dawley rat cardiac blood pool at 0.15 nmol, iv after 2 mins by PET scanning; assay type: ADME, organism-based; conditions: in vivo; summary of the method: as §3
Lung [33] = experiment: Drug uptake in Sprague-Dawley rat lung at 0.15 nmol, iv after 27.5 mins by PET scanning; assay type: ADME, organism-based; conditions: in vivo; summary of the method: as §1
Kidney [34] = experiment: Drug uptake in Sprague-Dawley rat kidney at 0.15 nmol, iv after 27.5 mins by PET scanning; assay type: ADME, organism-based; conditions: in vivo; summary of the method: as §1

Drug uptake (Heart [1]): Not Active
Drug uptake (Kidney [2]): Not Active
Drug uptake (Lung [3]): Not Active
Drug uptake (Kidney [4]): Not Active
fold change (FC) (Liver [5]): 1.5
remaining at 0.5 h [6]: 92.1%
remaining at 0.5 h [7]: 94.7%
remaining at 0.5 h [8]: 43.6%
Drug uptake (Blood [9]): 0.08 % ID/g
Drug uptake (Lung [10]): 3.54 % ID/g
Drug uptake (Heart [11]): 2.17 % ID/g
Drug uptake (Kidney [12]): 1.97 % ID/g
Drug uptake (Spleen [13]): 1.88 % ID/g
Drug uptake (Pancreas): 0.37 % ID/g
Drug uptake (Adrenal [14]): 5.27 % ID/g
Drug uptake (Rattus norvegicus): 2.68 % ID/g
Drug uptake (Muscle tissue [15]): 0.1 % ID/g
Drug uptake (Blood [16]): 0.06 % ID/g
Drug uptake (Brain): 0.02 % ID/g
Drug uptake (Lung [17]): 1.65 % ID/g
Drug uptake (Liver [18]): 0.53 % ID/g
Drug uptake (Kidney [19]): 1.78 % ID/g
Drug uptake (Spleen [20]): 1.88 % ID/g
Drug uptake (Adrenal [21]): 7.49 % ID/g
Drug uptake (Muscle tissue [22]): 0.11 % ID/g
SUV (Blood [23]): 0.4
SUV (Liver [24]): 0.5
Drug uptake (Lung [25]): Active
Drug uptake (Heart [26]): Active
Drug uptake (Kidney [27]): Active
Drug uptake (Liver [28]): Active
Drug uptake (Intestine): Active
SUV (Lung [29]): 3.4
SUV (Heart [30]): 4.6
SUV (Kidney [31]): 3.3
SUV (Blood [32]): 3
SUV (Lung [33]): 0.5
SUV (Kidney [34]): 1
SMILES: CCN(Cc1ccncc1)C(=O)Cn1c(=O)n([11CH3])c2cnc(-c3ccccc3)nc21
